Hits are enriched below; roughly 4.6% of the tested compounds scored in any of these assays.
GPR7 antagonist: antagonists of human GPR7 (neuropeptides B/W receptor 1); P48145; GPR7-expressing cells, fluorescence antagonist assay; inhibition, % at 4.4 µM; 290,000 compounds, 1.1% hits; in the data active = inhibition above about 16%, passing the limit was not always enough;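 note: cells stimulated with the agonist NPW; 0% = agonist with vehicle and 100% = vehicle without agonist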
Target sequence (P48145 whole entry, looked up): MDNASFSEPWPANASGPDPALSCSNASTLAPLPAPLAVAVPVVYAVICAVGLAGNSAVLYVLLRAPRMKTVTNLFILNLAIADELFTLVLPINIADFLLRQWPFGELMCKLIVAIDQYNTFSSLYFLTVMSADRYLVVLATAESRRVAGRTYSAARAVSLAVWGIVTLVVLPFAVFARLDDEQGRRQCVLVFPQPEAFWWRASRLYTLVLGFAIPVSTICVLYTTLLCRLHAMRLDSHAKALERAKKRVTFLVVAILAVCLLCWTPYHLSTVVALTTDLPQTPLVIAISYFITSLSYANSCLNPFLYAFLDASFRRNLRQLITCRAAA
OX1R antag-1: antagonists of human orexin 1 receptor (OX1R) | O43613 | OX1R-expressing cells, FRET antagonist read-out | inhibition, % at 6.6 µM | 330,000 compounds, 1.8% hits; in the data active = inhibition mostly above about 38%, no sharp cut-off; inactive = mostly below about 40%;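 note: 0% = agonist challenge alone and 100% = reference antagonist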
OX1R antag-2: blocks the human orexin 1 receptor | CHO/OX1R cells, Fluo-8 calcium fluorescence, orexin A | inhibition, % at 5 µM | 330,000 compounds, 0.43% hits;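 active = inhibition above its plate's threshold, mean inhibition of all tested compounds on the plate plus 3 SD, cut at about 37% in these data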;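 note: 0% = orexin A challenge wells and 100% = SB-334867-A antagonist wells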
TAAR1 agonist: agonists of human TAAR1. Q96RJ0. CHO RD-HGA16 TAAR1, Fluo-8 calcium fluorescence; vehicle wells 0%, saturating PEA agonist 100%. activation, % at 3 µM. 360,000 compounds, 0.99% hits. AID 624467;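 active = activation above the mean activation of all test compounds in the run plus 3 SD, cut at about 38% in these data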
Target sequence (Q96RJ0 whole entry, looked up): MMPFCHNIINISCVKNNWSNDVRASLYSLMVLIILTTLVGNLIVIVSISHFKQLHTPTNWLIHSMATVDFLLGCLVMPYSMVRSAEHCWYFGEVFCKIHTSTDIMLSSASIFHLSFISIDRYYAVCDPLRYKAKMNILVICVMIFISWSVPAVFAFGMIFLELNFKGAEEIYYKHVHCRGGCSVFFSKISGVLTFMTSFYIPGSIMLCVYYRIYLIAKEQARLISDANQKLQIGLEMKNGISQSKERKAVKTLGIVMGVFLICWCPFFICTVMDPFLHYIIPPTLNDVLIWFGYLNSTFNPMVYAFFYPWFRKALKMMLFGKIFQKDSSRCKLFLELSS
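System: CHO RD-HGA16 cells carrying human TAAR1 plus Gα16; Incubation: 17-24 h seeding, 75 min 37 °C dye, 30 min RT; Measured by: Fluo-8 fluorescence, 5 s baseline then 140 s kinetic read; Control set: DMSO and PEA EC100; Replication: single well for each compound.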
CHO parental Ca: counter-screen: ATP calcium response change in parental CHO cells | 330,000 compounds, 0.63% hits | parental CHO-K1, ATP-induced calcium, Fluo-8 fluorescence | inhibition, % at 5.6 µM;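 active = inhibition above that plate's mean sample inhibition plus 3 SD, cut at about 26% in these data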;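 note: 0% = ATP-challenged DMSO wells and 100% = DMSO wells without ATP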
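Assay system: parental CHO cells; Read-out basis: percent inhibition of ATP-evoked calcium rise, normalized to controls; Benchmarks: ATP and no-ATP DMSO wells; Compound dosing: single nominal dose of 5.6 µM per compound; Signal: Fluo-8 calcium dye fluorescence; Also added: ATP as calcium-mobilizing challenge; Repeats: singlicate.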
TAAR1 antagonist: human TAAR1 antagonism. CHO RD-HGA16 TAAR1, Fluo-8 calcium fluorescence, antagonist. 360,000 compounds, 1.5% hits. AID 624466. Q96RJ0. inhibition, % at 3 µM;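 active = inhibition above a per-plate cutoff, the mean inhibition of test compounds on that plate plus 3 SD, cut at about 49% in these data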;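 note: 0% = DMSO plus EC80 beta-PEA response and 100% = DMSO alone without agonist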
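System: CHO RD-HGA16 cells bearing hTAAR1. Reagent: EC80 β-phenethylamine stimulus. Schedule: seeding 17-24 h prior, 75-min 37 °C, 30-min RT dye loading. Signal: Fluo-8 intracellular calcium dye fluorescence, real-time kinetic reads. Read-out: % inhibition from peak post-agonist over basal fluorescence ratio. Benchmarks: vehicle wells and EC80 agonist wells. Replicates: n of 1.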
An asterisk follows results filed as active; / = not tested or not shown.

SMILES	GPR7 antagonist	OX1R antag-1	OX1R antag-2	TAAR1 agonist	CHO parental Ca	TAAR1 antagonist
On1c(-c2ccccc2)nc2ccccc21	2	35	-9	1	-3	-22
C(=N\n1cnnc1)/c1ccc(OCc2ccccc2)cc1	0	6	-7	13	1	27
CC(Nc1nc(-c2ccccc2)nc2ccccc12)c1ccccc1 (stereo unspecified)	-26	14	-44	3	25	-31
Cn1ncc2c(Nc3ccc(Cl)c(Cl)c3)ncnc21	13	65*	8	37	-12	14
CCC1(c2ccc(OC)cc2)NC(=O)N(CC(=O)N2CCc3ccccc32)C1=O (stereo unspecified)	/	/	/	64*	/	33
Cc1cc(N)n2ncc(-c3cccc(Br)c3)c2n1	-21	43*	23	2	-5	-9
O=C(CSc1nnc2ccc(-c3ccncc3)nn12)Nc1ccc(F)cc1	/	61*	-5	-1	-12	-6
COc1ccc(-c2csc3nc[nH]c(=O)c23)cc1	-2	14	-11	2	-3	3
Oc1ccc(N=Nc2ccc3c(c2)OCCO3)c2ncccc12	-4	19	51*	36	51*	79*
CC(=O)c1c(C)nc2nonc2c1N	-6	76*	-1	5	8	0
Cc1nn(-c2ccccc2)c(N)c1Sc1cccc([N+](=O)[O-])c1	5	20	-15	1	-10	16
Cc1csc(=O)n1CC(=O)OCc1nnc(-c2ccc([N+](=O)[O-])cc2)o1	/	37*	1	7	-2	0
O=[N+]([O-])c1c(Nc2ccccc2)ccc2nonc12	-10	64*	-3	0	1	-20
CC1Sc2ccc(S(=O)(=O)N3CCC(C(=O)NCC(C)c4ccccc4)CC3)cc2NC1=O (stereo unspecified)	6	19	15	42*	34*	46
NC1=NC(=O)/C(=C/c2ccccc2OCC(=O)Nc2ccc(F)cc2)S1	/	4	-14	1	2	8
CCOC(=O)C1CCCN(CC(O)COc2ccc(OC)cc2C(C)(C)C)C1 (stereo unspecified)	-1	6	-43	39*	-16	48
CC(=O)NC(CC(=O)c1ccc([N+](=O)[O-])cc1)C(Cl)(Cl)Cl (stereo unspecified)	-4	76*	3	0	-7	2
CCOc1cc(C(=O)N/N=C/c2ccoc2)cc(OCC)c1OCC	3	/	/	-1	/	-1
O=C(c1ccoc1)N1CCN(c2cc(-c3ccccc3)nc3cc(-c4ccc(Br)cc4)nn23)CC1	/	/	/	4	/	8
COc1ccc(C2C(C(=O)N3CCN(c4ccccn4)CC3)CCC(=O)N2c2cc(OC)c(OC)c(OC)c2)cc1 (stereo unspecified)	-4	8	-9	0	-6	-23
CC(C)N(C(=O)CSc1nc2ccccc2n1Cc1ccccc1)C(C)C	-12	32	-33	3	-17	3
CCOC(=O)c1c(-c2ccccc2)oc2ccc(OCC)cc12	-13	14	-40	4	-28	-15
COC(=O)c1c(NC(=O)CN2CCC(C(N)=O)CC2)c2c(C)cccc2n1C	-7	26	-12	4	-4	-13
S=C(NCCc1ccccc1)N1CCc2ccccc2C1	12	17	-23	2	-14	-5
CNc1cncc(-c2cccc(C(=O)N(C)C)c2)n1	/	/	/	2	/	-1
SMILES	GPR7 antagonist	OX1R antag-1	OX1R antag-2	TAAR1 agonist	CHO parental Ca	TAAR1 antagonist
O=C(COC(=O)c1cc[n+]([O-])cc1)Nc1cccc(F)c1	/	10	-6	0	5	2
CCOC(=O)c1sc(NC(=O)Nc2ccc(Cl)cc2)nc1C	5	67	43	26	43*	28
O=C(N/N=C/c1cc(Cl)ccc1O)C(=O)Nc1ccccc1OC(F)(F)C(F)F	-17	69*	-3	3	-15	30
O=S1(=O)N[C@H](Cc2ccccc2)COc2cccc(N3CCCCC3)c21	/	/	/	1	/	14
COc1ccc(-c2ccc3nnc(SCC(=O)N4CCCC4)n3n2)cc1	/	55*	-4	-1	-1	-18
COc1ccc(NC(=O)c2cc(C3CCCCN3C(=O)c3cccs3)on2)c(C)c1 (stereo unspecified)	/	/	/	4	/	-13
COC(=O)C(C(=O)OC)C(CC(=O)c1ccc(Br)cc1)c1ccccc1 (stereo unspecified)	/	/	/	1	/	0
O=C(COC(=O)c1ccccc1F)Nc1ccc(S(=O)(=O)N2CCOCC2)cc1	/	14	-15	3	-3	-9
CC(S(=O)(=O)c1ccccc1)S(=O)(=O)c1ccccc1	/	/	/	2	/	-11
COCc1cc(C)nc(SCC(=O)Nc2cccc3cccnc23)c1C#N	-3	52*	-2	0	-8	-6
O=C(C1CCCN(c2ncnc3c2nc2n3CCCCC2)C1)N1CCN(c2cccc(Cl)c2)CC1 (stereo unspecified)	-5	3	-19	40*	-44	88*
CC(C)(C)n1ncc2c(=O)n(Cc3cccc(Cn4cnc5c(cnn5C(C)(C)C)c4=O)c3F)cnc21	/	29	64*	8	62*	10
O=S(=O)(c1cc(F)ccc1F)N1CCN(c2ncnc3ccccc23)CC1	/	26	45*	11	49*	37
COc1ccc(-c2csc(NC(=O)CCn3cnc4ccccc4c3=O)n2)cc1OC	-3	15	-9	20	-15	55*
CN(C)S(=O)(=O)Oc1ccc(C(=O)Nc2cccc(C(F)(F)F)c2)cc1	1	51*	1	6	53*	41
O=C(COC(=O)c1cc([N+](=O)[O-])ccc1N1CCOCC1)Nc1c(Cl)cccc1Cl	/	54*	-27	10	-5	0
O=C1N(Cc2ccccc2)CC2(Br)COCOC12O (stereo unspecified)	/	/	/	1	/	6
Nc1nc(N)c2nc(CNc3ccc(C(=O)NC(CCC(=O)O)C(=O)O)cc3)cnc2n1 (stereo unspecified)	/	61*	-6	/	-5	/
Cn1cnnc1SCC(=O)Nc1ccc2nc(SCc3cccc4ccccc34)sc2c1	18	35	-15	42*	-35	17
CCOC(=O)c1c(C)[nH]c(C(=O)C(C)OC(=O)c2cccc(OCc3c(C)noc3C)c2)c1C (stereo unspecified)	-12	31	0	17	49*	18
CCN(CC)S(=O)(=O)c1cccc(NC(=O)CCSc2ccc(Cl)cc2)c1	3	6	10	4	48*	24
